Measurements from ChEMBL document CHEMBL1128224 (J Med Chem, 1995).
pKi: −log10 of the molar value.

Columns and labels:
[1] = biological target: Mu-type opioid receptor (Cavia porcellus, UniProt P97266); experiment: The opioid receptor affinity(Ki) was evaluated by competition with [3H]DAMGO (mu) on guinea pig brain membranes; design: species or system Membrane
[2] = biological target: Kappa-type opioid receptor (Cavia porcellus) (UniProt P41144); experiment: IC50 ratio was measured on ethylketazocine (Opioid receptor kappa 1) in the guinea pig ileal longitudinal muscle(GPI) preparation
[3] = biological target: Delta-type opioid receptor (Mus musculus) (UniProt P32300); experiment: IC50 ratio was measured on DADLE (delta) in the mouse vas deferens (MVD) preparation
[4] = biological target: Delta-type opioid receptor (Mus musculus) (UniProt P32300); experiment: The antagonist potencies mediated through […] were expressed as Ke values calculated on DADLE(delta) in the mouse vas deferens(MVD) preparation; format: functional
Summary of the method: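 In electrically stimulated mouse vas deferens with DADLE as agonist, antagonist was preincubated 15 min at 100 nM unless otherwise specified. Ke = [antagonist]/(IC50 ratio − 1) from the Schild relationship, averaged over at least three IC50 ratio determinations.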

[5] = biological target: Kappa-type opioid receptor (Cavia porcellus, UniProt P41144); experiment: The opioid receptor affinity(Ki) was evaluated by competition with 9 (Opioid receptor kappa 1) on guinea pig brain membranes; design: species or system Membrane
[6] = biological target: Mu-type opioid receptor (Cavia porcellus) (UniProt P97266); experiment: IC50 ratio was measured on Morphine(mu) in the guinea pig ileal longitudinal muscle(GPI) preparation; format: tissue-based; conditions: Muscle tissue
[7] = biological target: T1, Opioid receptors; delta & kappa (Homo sapiens) (UniProt P41145+P41143); experiment: Selectivity as the ratio of IC50 value against delta receptor to that of kappa receptor.; format: protein assay
[8] = biological target: T2, Opioid receptors; mu & delta (Homo sapiens) (UniProt P41143+P35372); experiment: Selectivity as the ratio of IC50 value against delta receptor to that of mu receptor.; format: protein assay
[9] = biological target: T1, Opioid receptors; delta & kappa (Homo sapiens); experiment: Selectivity as the ratio of Ki value towards kappa receptor to that of delta 1 receptor.; format: protein assay
[10] = biological target: T2, Opioid receptors; mu & delta (Homo sapiens); experiment: Selectivity as the ratio of Ki value towards mu receptor to that of delta 1 receptor.; format: protein assay
[11] = system: Mus musculus; experiment: Intracerebroventricular dose required to produce an equivalnet antagonism of DPDPE-induced antinociception.; format: functional
Summary of the method: (§1)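 In the mouse tail-flick assay against DPDPE-induced antinociception, the antagonist was given icv or iv. […] The iv/icv value is the ratio of these two doses.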

[12] = system: Mus musculus; experiment: Intravenous dose required to produce an equivalnet antagonism of DPDPE-induced antinociception.; format: functional; summary of the method: as §1
[13] = biological target: Mu-type opioid receptor (Mus musculus) (UniProt P42866); experiment: Antagonist activity against the mu opioid receptor using morphine as agonist at 20 pmol/kg (icv) was determined as ratio of ED50 of antagonist to the control (ED50 of control = 9.7 (8.6-10.9) umol/kg); format: functional
[14] = (§2) Antagonist activity against the delta1 opioid receptor using DPDPE as agonist at 20 pmol/kg (icv) was determined as ratio of ED50 of antagonist to the control (ED50 of control = 8.6 (6.5-11.1) nmol/kg); format: functional
[15] = biological target: Delta-type opioid receptor (Homo sapiens) (UniProt P41143); conditions: 0.8 umol/kg
[16] = biological target: Delta-type opioid receptor (Mus musculus) (UniProt P32300); experiment: as §2; format: functional
[17] = biological target: Kappa-type opioid receptor (Mus musculus) (UniProt P33534); experiment: Antagonist activity against the kappa opioid receptor using U-50,488H as agonist at 20 pmol/kg (icv) was determined as ratio of ED50 of antagonist to the control (ED50 of control = 27.3 (8.5-52.8) umol/kg); format: functional
[18] = Ratio of iv dose to that of icv.; format: functional; summary of the method: as §1

SMILES	pKi [1]	IC50 ratio [2]	IC50 ratio [3]	Ke [4]	pKi [5]	IC50 ratio [6]	Selectivity [7]	Selectivity [8]	Selectivity [9]	Selectivity [10]	Dose [11]	Dose [12]	ED50 ratio [13]	ED50 ratio [14]	ED50 ratio [15]	ED50 ratio [16]	ED50 ratio [17]	Ratio [18]
NCCC[C@@H](NC(=O)c1cccc2c3c([nH]c12)[C@@H]1Oc2c(O)ccc4c2C12CCN(CC1CC1)C(C4)[C@]2(O)C3)C(=O)O (some centres not stated)	6.87	0.9	58	1.8 nM	7.24	3	63	20	320	756								
O=C(O)C[C@@H](NC(=O)c1cccc2c3c([nH]c12)[C@@H]1Oc2c(O)ccc4c2C12CCN(CC1CC1)C(C4)[C@]2(O)C3)C(=O)O (some centres not stated)	6.43	2.1	89	1.1 nM	6.05	1.3	30	67	6250	2570	12.5 pM/kg	0.62 µM/kg	1	2.6	2.3			
O=C(O)c1cccc2c3c([nH]c12)[C@@H]1Oc2c(O)ccc4c2C12CCN(CC1CC1)C(C4)[C@]2(O)C3 (some centres not stated)	7.62	1	25	0.4 nM		2	231	122	3250	1850								
NCCCC[C@@H](NC(=O)c1cccc2c3c([nH]c12)[C@@H]1Oc2c(O)ccc4c2C12CCN(CC1CC1)C(C4)[C@]2(O)C3)C(=O)O (some centres not stated)	6.66	1.1	20	5.2 nM	7.39	1	20	20	134	719								
O=C(O)CNC(=O)c1cccc2c3c([nH]c12)[C@@H]1Oc2c(O)ccc4c2C12CCN(CC1CC1)C(C4)[C@]2(O)C3 (some centres not stated)	6.69	1.1	32	3.2 nM		1.5	30	21	30000	38200	4.7 pM/kg	0.53 µM/kg	0.9			5.3	0.8	112766
N=C(N)NCCC[C@@H](NC(=O)c1cccc2c3c([nH]c12)[C@@H]1Oc2c(O)ccc4c2C12CCN(CC1CC1)C(C4)[C@]2(O)C3)C(=O)O (some centres not stated)	6.48	1.2	31	3.3 nM	6.73	1.3	27	24	1180	2100								
Oc1ccc2c3c1O[C@H]1c4[nH]c5ccccc5c4C[C@@]4(O)[C@@H](C2)N(CC2CC2)CC[C@]314 [NALTRINDOLE]				0.2 nM							300 pM/kg	2.19 µM/kg						
